UPR CHOP act: apoptotic UPR (CHOP) activation; 330,000 compounds, 0.34% hits; AID 449763; CHO-CHOP luciferase reporter, luminescence; percent of tunicamycin response over DMSO baseline; activation, % at 10 µM;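 active means at 10 µM dose, activation of 40% or more, normalized to positive control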
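System: CHO-CHOP luciferase reporter cell line; amount: 500 cells/well; buffer or medium: F12 medium containing 10% fetal bovine serum; incubation: 6 h compound exposure at 37 °C after overnight seeding; measured by: luciferase luminescence after 10 min with Steady-Glo reagent; evaluation: % reporter activation, DMSO baseline versus tunicamycin full activation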
CHOP inhibitor: inhibitors of CHOP induction in ER stress response; CHO-K1 CHOP-promoter luciferase, tunicamycin-induced, 15-18 h; inhibition, % at 10 µM; 220,000 compounds, 3.8% hits;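 active means compounds that reduced the stress-induced luciferase reporter signal by more than about 70% of percent inhibition, limit read from the data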
XBP1 UPR activ: adaptive UPR (XBP1) activation | 330,000 compounds, 0.33% hits | CHO-XBP1 luciferase reporter, IRE1-XBP1 UPR activation, luminescence; percent of tunicamycin response, DMSO as zero | activation, % at 20 µM;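 active means versus positive control, 20 µM dose yields 30% or more activation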
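Test system: CHO-XBP1 luciferase reporter cells | Buffer or medium: Serum-containing F12 medium, 10% FBS | Schedule: 6 h compound exposure at 37 °C, 5% CO2 | Detection: Steady-Glo luciferase glow luminescence, 10 min after reagent addition | Read-out basis: Activation, % of tunicamycin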
697 NFkB inh: inhibitors of the PMA/ionomycin-induced NF-kB reporter in 697 B cells; 697 B-cell NF-kB luciferase reporter, 16 h; inhibition, % at 4 µM; 330,000 compounds, 0.33% hits; in the data active means inhibition above about 35%
Jurkat NFkB inh: inhibitors of the PMA/ionomycin-induced NF-kB reporter in Jurkat cells; inhibition, % at 4 µM; PMA/ionomycin-induced NF-kB luciferase reporter, luminescence; 330,000 compounds, 0.53% hits; AID 435003; in the data active means inhibition above about 50%
Jurkat NFkB conf: lowers PMA/ionomycin-induced NF-kB signal in Jurkat cells | 2,700 compounds, 27% hits | inhibition, % at 4 µM | shares compounds with Jurkat NFkB inh | Jurkat NF-kB luciferase, 16 h;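 active means inhibition reaching about 45% at 4 µM in either replicate, limit read from the data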
697 NFkB conf: inhibitors of the PMA/ionomycin-induced NF-kB reporter in 697 B cells, retest; 697 B-cell NF-kB luciferase, 16 h; inhibition, % at 4 µM; 2,000 compounds, 35% hits; shares compounds with 697 NFkB inh; in the data active means inhibition mostly above about 28%, no sharp cut-off; inactive means mostly below about 22%
Large screens that a line does not name were inactive (follow-up assays come after a bar, where shown). This excerpt belongs to a sample that is enriched for hits.

CCCCN=C[C@]12CCC(O)CC1(O)CCC1[C@@H]2CC[C@]2(C)[C@H](C3C=CC(=O)O3)CCC12O (some centres not stated)	Jurkat NFkB inh 94 (no result: CHOP inhibitor) | Jurkat NFkB conf 79
C=C1C(O)[C@@H]2O[C@]3(CC[C@H](/C=C/C(C)[C@@H]4CC(C)=CC5(O[C@H](C[C@@](C)(O)C(=O)O)CCC5O)O4)O3)CC[C@H]2O[C@@H]1C(O)CC(C)[C@H]1OC2(CCCCO2)CCC1C (some centres not stated)	697 NFkB inh 100, Jurkat NFkB inh 101 (no result: CHOP inhibitor) | Jurkat NFkB conf 99 | 697 NFkB conf 79
O=C(Cn1ncn2c(cc3cc(F)ccc32)c1=O)N1CCC2(CC1)OCCO2	none (no result: CHOP inhibitor)
CC12CC[C@H]3[C@@H](CCC4(O)C[C@H](O)CCC34/C=N/NC(=O)c3ccccc3Cl)C1(O)CCC2C1=CC(=O)OC1 (some centres not stated)	none
COc1ccc2c(c1)/C(=C/c1cnc[nH]1)C(=O)N2	Jurkat NFkB inh 55 | Jurkat NFkB conf inactive
COC(=O)C1=C(c2ccc(F)cc2F)C[C@@H]2CC[C@H]1N2C(=O)NCCOc1ccccc1	none (no result: CHOP inhibitor)
COP(=S)(OC)c1c(C)nn(CCC#N)c1NC(=O)c1ccc(Cl)cc1	none (no result: CHOP inhibitor)
C=C1[C@H]2CC[C@H]3[C@]4(C)C[C@H](O[C@@H]5OC(CO)[C@@H](OSOOO)[C@H](OS(=O)(=O)O)[C@H]5OC(=O)CC(C)C)C[C@@H](C(=O)O)[C@H]4CC[C@]3(C2)[C@H]1O (some centres not stated)	none (no result: CHOP inhibitor)
C[C@]12CCC3C(CCC4=CC(O)CC[C@@]43/C=N/O)C1(O)CCC2C1=CC(=O)OC1 (some centres not stated)	Jurkat NFkB inh 95 (no result: CHOP inhibitor) | Jurkat NFkB conf 79
COc1ccc(CCNC2CCCCC2)cc1	none
Cn1ncnc2c(=O)n(C)c(=O)nc1-2	Jurkat NFkB inh 55 (no result: CHOP inhibitor) | Jurkat NFkB conf 99
COC(=O)C1=C(c2ccc(OC(F)(F)F)cc2)C[C@@H]2CC[C@H]1N2C(=O)N1CCOCC1	none (no result: CHOP inhibitor)
CC[C@@H]1C=CC=CC[C@H](C)[C@@H](O)[C@@H](C)C(=O)[C@H](C)[C@@H](O)[C@H](C)C(=O)[C@H](C)[C@@H](O)[C@H](C)C=CC(=O)O[C@H]2[C@@H](C)[C@@H](CC1)O[C@@]1(CC[C@@H](C)[C@@H](C[C@H](C)O)O1)[C@@H]2C	Jurkat NFkB inh 53 (no result: CHOP inhibitor) | Jurkat NFkB conf inactive
CCOC(=O)c1ccc(-[n+]2c(-c3ccccc3)cc(-c3ccccc3)cc2-c2ccccc2)cc1	none (no result: CHOP inhibitor)
COc1cccc(NP(=O)(Oc2ccccc2)Oc2ccccc2)c1	Jurkat NFkB inh 62 | Jurkat NFkB conf inactive
COc1ccccc1-n1c(/C=C/c2ccc(O)cc2)nc2ccccc2c1=O	none (no result: CHOP inhibitor) | Jurkat NFkB conf inactive
C=CC[C@@H](CC/C=C/C=C/CC/C=C\[C@@H]1CSC([C@@H]2C[C@@H]2C)=N1)OC	Jurkat NFkB inh 74 (no result: CHOP inhibitor) | Jurkat NFkB conf 52 | 697 NFkB conf inactive
COc1ccc(C[C@H]2NC[C@H](O)[C@H]2OC(C)=O)cc1	697 NFkB inh 100, Jurkat NFkB inh 100 (no result: CHOP inhibitor) | Jurkat NFkB conf 99 | 697 NFkB conf 94
O=C(COc1ccc2ccc(=O)oc2c1)N1CCC(C(=O)O)(c2ccccc2)CC1	none (no result: CHOP inhibitor)
C[C@]12CC[C@H]3[C@@H](CC[C@]4(O)C[C@@H](O)CC[C@]34C=O)[C@@]1(O)CC[C@@H]2C1=CC(=O)OC1	Jurkat NFkB inh 98 (no result: CHOP inhibitor) | Jurkat NFkB conf 86
Cc1ccc(-c2cc(-c3ccccc3)cc(-c3ccccc3)[n+]2-c2ccccc2)cc1	Jurkat NFkB inh 54 (no result: CHOP inhibitor) | Jurkat NFkB conf inactive
CCOc1ccc(-n2c(-c3ccoc3)nc3ccccc3c2=O)cc1	none
COC(=O)C1=C(c2c(C)noc2C)C[C@@H]2CC[C@H]1N2C(=O)NCc1ccc(C(F)(F)F)cc1	none (no result: CHOP inhibitor)
CN(C)c1ccc(-[n+]2c(-c3ccccc3)cc(-c3ccccc3)cc2-c2ccccc2)cc1	Jurkat NFkB inh 99 | Jurkat NFkB conf 62
CC1=CC(=C2C(=O)NC(=O)NC2=O)C=C(C(F)(F)F)N1Cc1ccccc1	none
c1ccc(-c2cc(-c3ccccc3)[n+](-c3ccccc3)c(-c3ccccc3)c2)cc1	none
Cc1ccc(OC(F)F)c(N2C(=O)C3C4CCC(O4)C3C2=O)c1 (configuration not stated)	none (no result: CHOP inhibitor)
COc1cc2c(c(OC)c1OC)-c1ccc(O)cc1[C@@H](NC(C)=O)CC2	Jurkat NFkB inh 77 (no result: CHOP inhibitor) | Jurkat NFkB conf 64 | 697 NFkB conf inactive
Oc1ccc2c3c1OC1c4oc5ccccc5c4C[C@@]4(O)[C@@H](C2)N(CC2CC2)CC[C@]314 (some centres not stated)	none (no result: CHOP inhibitor)
Cc1nc2ccccc2c(=O)n1/N=C/c1cc(Br)cc(Br)c1O	none (no result: CHOP inhibitor)
C[C@H]1O[C@@H](O[C@H]2[C@@H](O)C[C@H](O[C@H]3[C@@H](O)C[C@H](O[C@H]4CC[C@@]5(C)[C@H](CC[C@@H]6[C@@H]5CC[C@]5(C)[C@@H](C7=CC(=O)OC7)CC[C@]65O)C4)O[C@@H]3C)O[C@@H]2C)C[C@H](O)[C@@H]1O	none (no result: UPR CHOP act, XBP1 UPR activ, 697 NFkB inh, Jurkat NFkB inh)
CC1=CC(=C2C(=O)NC(=S)NC2=O)C=C(C(F)(F)F)N1Cc1ccccc1	Jurkat NFkB inh 70 | Jurkat NFkB conf inactive
COC(=O)C1=C(c2ccc(F)cc2OCc2ccccc2)C[C@@H]2CC[C@H]1N2C(=O)N1CCC(O)CC1	none (no result: CHOP inhibitor)
O=C1/C(=C/c2ccccc2)C[C@@]2(O)[C@H]3Cc4ccc(O)c5c4[C@@]2(CCN3CC2CC2)C1O5 (some centres not stated)	697 NFkB inh 55, Jurkat NFkB inh 85 (no result: CHOP inhibitor) | Jurkat NFkB conf inactive | 697 NFkB conf 50
Nc1ccccc1Cl	none (no result: CHOP inhibitor)
CC1=CC(=C2C(=O)NC(=S)NC2=O)C=C(C(F)(F)F)N1CCc1ccccc1	Jurkat NFkB inh 50 | Jurkat NFkB conf inactive
CCC(C)C(=O)N[C@@H](c1ccccc1)[C@@H](O)C(=O)O[C@H]1C[C@@]2(O)[C@@H](OC(=O)c3ccccc3)C3[C@](C)(C(=O)[C@H](OC(C)=O)C(=C1C)C2(C)C)[C@@H](O)C[C@H]1OC[C@@]31OC(C)=O (some centres not stated)	Jurkat NFkB inh 72 (no result: CHOP inhibitor) | Jurkat NFkB conf 68
Nc1ccc(CCN2CCN(c3cccc(C(F)(F)F)c3)CC2)cc1	Jurkat NFkB inh 60 | Jurkat NFkB conf inactive
NCc1cc(=O)[nH]o1	none
